The source made the active and inactive calls. No cut-off for these calls is given here.
Columns and labels:
HepG2 = experiment: Cytotoxicity against human HepG2 cells assessed as reduction in cell survival after 24 hrs by MTT assay; assay type: cell-based; conditions: HepG2, 24 h
L02 = experiment: Cytotoxicity against human LO2 cells assessed as reduction in cell survival after 24 hrs by MTT assay; assay type: cell-based; conditions: L02, 24 h
Danio rerio [1] = species on record: Danio rerio; experiment: Toxicity in AB zebrafish embryo assessed as reduction in number of embryos alive at 120 hrs post fertilization by dissecting light microscopic analysis; assay type: organism-based; conditions: in vivo
In short: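 Wild-type AB embryos, 100 per group split into three replicates, one per well in 200 μL test solution, plates sealed; DMF vehicle control (1:1000); mortality recorded at 24–168 hpf intervals; three independent experiments, mean ± SD.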

Danio rerio [2] = species on record: Danio rerio; experiment: Toxicity in AB zebrafish embryo assessed as effect on hatching rate of embryos at 0.5 to 1 uM measured at 48 hrs post fertilization by dissecting light microscopic analysis; assay type: organism-based; conditions: in vivo
In short: (§1)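 AB embryos exposed from 4 to 72 hpf to compound (0.5–20 μM) or DMF vehicle (1:1000), one embryo per well; hatch rate scored at 48 hpf; n=100 per group in three replicates; three independent experiments, mean ± SD.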

Danio rerio [3] = species on record: Danio rerio; experiment: Toxicity in AB zebrafish embryo assessed as reduction in hatching rate of embryos at 5 to 20 uM measured at 48 hrs post fertilization by dissecting light microscopic analysis; assay type: organism-based; conditions: in vivo; in short: as §1
Danio rerio [4] = species on record: Danio rerio; experiment: Toxicity in AB zebrafish embryo assessed as reduction in embryonic spontaneous movement frequency per minute at 0.5 uM measured at 24 hrs post fertilization by stereoscopic dissecting light microscopic analysis; assay type: organism-based; conditions: in vivo
In short: (§2)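 AB embryos exposed from 4 to 24 hpf to compound (0.5–20 μM) or DMF vehicle (1:1000); ten embryos per group chosen randomly; spontaneous movement recorded under stereoscopic dissecting microscope, frequency per min counted at 24 hpf; three independent experiments, mean ± SD.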

Danio rerio [5] = species on record: Danio rerio; experiment: Effect on locomotor activity in wild type AB zebrafish larvae assessed as decrease in total swimming distance at 10 uM measured for 5 mins at 144 hrs post fertilization by visible light test; assay type: ADME, organism-based; conditions: in vivo
Danio rerio [6] = species on record: Danio rerio; experiment: Effect on locomotor activity in wild type AB zebrafish larvae assessed as decrease in total swimming distance at 0.5 to 1 uM measured for 5 mins at 144 hrs post fertilization by visible light test; assay type: ADME, organism-based; conditions: in vivo
[7] = target: T1, Nitric oxide synthase, inducible (Mus musculus) (UniProt P29477); experiment: Inhibition of iNOS in mouse RAW264.7 cells assessed as reduction in LPS-induced NO production administered for 24 hrs post LPS induction by Griess method; assay type: cell-based
T1 sequence (whole entry): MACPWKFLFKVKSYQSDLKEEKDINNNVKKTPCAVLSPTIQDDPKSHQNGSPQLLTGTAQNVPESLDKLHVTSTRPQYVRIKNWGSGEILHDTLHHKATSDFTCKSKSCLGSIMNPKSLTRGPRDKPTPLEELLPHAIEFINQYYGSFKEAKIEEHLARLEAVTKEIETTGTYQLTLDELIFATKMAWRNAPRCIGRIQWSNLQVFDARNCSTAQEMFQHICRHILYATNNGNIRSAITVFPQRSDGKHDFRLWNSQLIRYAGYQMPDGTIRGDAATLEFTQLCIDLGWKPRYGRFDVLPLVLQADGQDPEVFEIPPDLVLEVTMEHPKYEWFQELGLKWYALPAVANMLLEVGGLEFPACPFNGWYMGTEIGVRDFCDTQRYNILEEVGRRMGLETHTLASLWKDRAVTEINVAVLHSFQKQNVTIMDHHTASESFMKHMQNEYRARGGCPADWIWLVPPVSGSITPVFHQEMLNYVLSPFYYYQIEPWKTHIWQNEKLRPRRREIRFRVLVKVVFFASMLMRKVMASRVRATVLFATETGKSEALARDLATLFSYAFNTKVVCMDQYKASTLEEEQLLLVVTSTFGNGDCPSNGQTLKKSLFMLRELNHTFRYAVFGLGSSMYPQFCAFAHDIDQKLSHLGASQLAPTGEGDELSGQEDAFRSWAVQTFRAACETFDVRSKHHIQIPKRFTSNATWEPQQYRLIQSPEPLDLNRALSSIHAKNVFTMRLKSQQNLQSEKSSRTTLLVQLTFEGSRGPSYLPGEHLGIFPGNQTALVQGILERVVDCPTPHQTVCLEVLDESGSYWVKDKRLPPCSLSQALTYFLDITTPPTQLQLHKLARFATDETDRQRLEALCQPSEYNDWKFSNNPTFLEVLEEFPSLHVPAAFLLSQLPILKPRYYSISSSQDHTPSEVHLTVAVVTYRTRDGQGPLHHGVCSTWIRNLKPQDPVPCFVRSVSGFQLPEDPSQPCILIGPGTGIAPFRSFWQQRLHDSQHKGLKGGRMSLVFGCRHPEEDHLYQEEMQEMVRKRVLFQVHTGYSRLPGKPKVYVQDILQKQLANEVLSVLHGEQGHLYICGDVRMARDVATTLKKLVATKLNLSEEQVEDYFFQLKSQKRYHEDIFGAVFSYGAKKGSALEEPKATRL
In short: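 RAW264.7 cells stimulated with LPS 1 μg/mL for 4 h, then compound (10, 50, 100 μM) for 24 h; culture medium reacted with Griess reagents I and II, absorbance 570 nm; nitrite from sodium nitrite standard curve (0–100 μM in medium); four independent experiments, mean ± SD.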

RAW264.7 [8] = experiment: Antiinflammatory activity in mouse RAW264.7 cells assessed as reduction in LPS-induced TNFalpha levels incubated for 24 hrs post LPS induction by ELISA; assay type: functional, cell-based
In short: (§3)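 LPS (1 μg/mL) for 4 h, then compound at 10, 50, 100 μM for 24 h; cells lysed in RIPA, spun 12,000×g 10 min, protein normalised by BCA to 0.1 mg/mL; target (TNF-α, HO-1, IL-10 or COX-2) quantified by sandwich ELISA kit with mouse-specific polyclonal antibodies; four independent experiments.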

RAW264.7 [9] = experiment: Antiinflammatory activity in mouse RAW264.7 cells assessed as increase in LPS-induced IL10 levels at 10 to 100 uM incubated for 24 hrs post LPS induction by ELISA; assay type: functional, cell-based; in short: as §3
RAW264.7 [10] = experiment: Antiinflammatory activity in mouse RAW264.7 cells assessed as increase in IL10 levels at 10 to 100 uM measured after 24 hrs in absence of LPS by ELISA; assay type: functional, cell-based
In short: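 Macrophages exposed 24 h to 10, 50, 100 μM without LPS; lysates (RIPA, 12,000×g spin) normalised by BCA to 0.1 mg/mL protein; IL-10 measured by mouse-specific sandwich ELISA kit; four independent experiments, mean ± SD.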

RAW264.7 [11] = experiment: Antiinflammatory activity in mouse RAW264.7 cells assessed as increase in LPS-induced HO-1 expression incubated for 24 hrs post LPS induction by ELISA; assay type: functional, cell-based; in short: as §3
RAW264.7 [12] = experiment: Antiinflammatory activity in mouse RAW264.7 cells assessed as increase in LPS-induced HO-1 expression at 100 uM incubated for 24 hrs post LPS induction by ELISA relative to contol; assay type: functional; in short: as §3
RAW264.7 [13] = experiment: Inhibition of LPS-induced COX2 expression in mouse RAW264.7 cells at 10 to 100 uM incubated for 24 hrs post LPS induction by ELISA; assay type: functional, cell-based; in short: as §3
Danio rerio [14] = species on record: Danio rerio; experiment: Toxicity in AB zebrafish embryo assessed as reduction in embryonic spontaneous movement frequency per minute measured at 24 hrs post fertilization by stereoscopic dissecting light microscopic analysis; assay type: organism-based; conditions: in vivo; in short: as §2

**Q.** How did the IC50 (HepG2) turn out when `CC(C)Cc1ccc(C(C)C(=O)Oc2ccc(C(N)=S)cc2)cc1` (configuration not stated) was run?
**A.** 89.3 µM

**Q.** And the IC50 (L02)?
**A.** 221 µM

**Q.** What about the Activity (Danio rerio [1]) of the same compound?
**A.** Dose-dependent effect

**Q.** And the Activity (Danio rerio [2])?
**A.** Non-Toxic

**Q.** And the Activity (Danio rerio [3])?
**A.** Toxic

**Q.** What about the Activity (Danio rerio [4]) of the same compound?
**A.** Non-Toxic

**Q.** And the Activity (Danio rerio [5])?
**A.** Toxic

**Q.** And the Activity (Danio rerio [6])?
**A.** Non-Toxic

**Q.** What about the inhibition [7] of the same compound?
**A.** Dose-dependent effect

**Q.** And the Activity (RAW264.7 [8])?
**A.** Dose-dependent effect

**Q.** What about the Activity (RAW264.7 [9]) of the same compound?
**A.** Active

**Q.** What about the Activity (RAW264.7 [10]) of the same compound?
**A.** Active

**Q.** And the Activity (RAW264.7 [11])?
**A.** Dose-dependent effect

**Q.** What about the “fold change (FC)” value (RAW264.7 [12]) of the same compound?
**A.** >3

**Q.** And the inhibition (RAW264.7 [13])?
**A.** Active

**Q.** What about the Activity (Danio rerio [14]) of the same compound?
**A.** Dose-dependent effect

**Q.** For `CC(=O)Nc1ccc(OC(=O)CCCCC2CCSS2)cc1` (configuration not stated), which IC50 (HepG2) is on record?
**A.** 966 µM

**Q.** What about the IC50 (L02) of the same compound?
**A.** 1790 µM

**Q.** And the Activity (Danio rerio [1])?
**A.** Dose-dependent effect

**Q.** What about the Activity (Danio rerio [2]) of the same compound?
**A.** Non-Toxic

**Q.** And the Activity (Danio rerio [3])?
**A.** Toxic

**Q.** What about the Activity (Danio rerio [4]) of the same compound?
**A.** Non-Toxic

**Q.** And the Activity (Danio rerio [5])?
**A.** Toxic

**Q.** And the Activity (Danio rerio [6])?
**A.** Non-Toxic

**Q.** And the inhibition [7]?
**A.** Dose-dependent effect

**Q.** What about the Activity (RAW264.7 [8]) of the same compound?
**A.** Dose-dependent effect

**Q.** What about the Activity (RAW264.7 [9]) of the same compound?
**A.** Active

**Q.** And the Activity (RAW264.7 [10])?
**A.** Active

**Q.** What about the Activity (RAW264.7 [11]) of the same compound?
**A.** Dose-dependent effect

**Q.** What about the “fold change (FC)” value (RAW264.7 [12]) of the same compound?
**A.** <=2

**Q.** And the inhibition (RAW264.7 [13])?
**A.** Active

**Q.** And the Activity (Danio rerio [14])?
**A.** Dose-dependent effect
